# Shown are actives, neighbours in structure and some others; about 3.9% of the full set was active somewhere.
# STAT3 act: IL-6 driven STAT3 reporter potentiators, primary screen, U3A cells, luciferase, luminescence, MLSCN library; IL-6 STAT3-luciferase reporter; 100% = signal with IL-6 EC80 alone; activation (% of control), % at 5.6 µM; AID 871, 2007; actives 0.91% (n = 190,000);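 active = activation above the screen-wide mean of compound activation plus 3 SD, cut at about 130% in these data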
#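 system = STAT3-luciferase reporter U3A cells | reagent = IL-6 stimulus at 33 ng/mL final | timing = 1 h compound pre-exposure, 6 h IL-6 stimulation, 37 °C | measured by = luminescence | evaluation = % activation versus median of IL-6-stimulated wells | control set = IL-6-only wells as 100% reference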
# STAT1 blocker: STAT1 signaling inhibitors, primary screen, cell-based, HTS, luciferase reporter. inhibition, % at 5.5 µM. NIH 3T3 STAT1-luciferase reporter, IFN-gamma, luminescence. AID 920, 2007. actives 0.35% (n = 200,000);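 active = inhibition above a set limit, the mean inhibition across all tested compounds plus 3 SD, cut at about 34% in these data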
# NF-kB neuron act: activators of NF-kB expression in neurons, primary screen, cell-based, HTS; actives 1.6% (n = 190,000); human neuronal cells, NF-kB reporter expression; active compounds read high; fold change at 12.5 µM; AID 1239, 2008; in the data active = fold change above about 3.3
# APP 5'UTR act: activators of APP 5'UTR luciferase reporter, primary screen, SH-SY5Y cells. SH-SY5Y APP 5'UTR luciferase reporter, luminescence; zero percent = DMSO vehicle wells. activation, % at 2 µM. actives 1% (n = 190,000);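 active = activation above a set limit, based on mean plus 3 SD of controls, cut at about 140% in these data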
# Pf gametocyte: late stage P. falciparum gametocyte viability inhibitors, primary screen, ATP luminescence, HTS; P. falciparum stage V gametocytes, 24 h; inhibition, % at 10.9 µM; AID 743093, 2013; actives 0.065% (n = 150,000);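 active = inhibition above the mean plus 3 SD of compounds within the control limits, set per campaign, cut at about 38% in these data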
# STAT1 activator: STAT1 signaling activators, primary screen, cell-based, HTS, luciferase reporter | AID 932, 2007 | actives 2.6% (n = 200,000) | activation (% of control), % at 5.5 µM | NIH 3T3 STAT1-luciferase reporter, IFN-gamma, luminescence; 100% = IFN-gamma alone, no compound;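 active = activation above the screen-wide mean activation plus 3 SD, cut at about 130% in these data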
# Hits are given with their value; 0 = inactive; - = not tested or not shown.
SMILES,STAT3 act,STAT1 blocker,NF-kB neuron act,APP 5'UTR act,Pf gametocyte,STAT1 activator
CSc1ccc(S(=O)(=O)Nc2ccc(OCC(=O)N3CCOCC3)cc2)cc1,0,0,0,0,0,0
CC(C)(C)C1CCc2sc(C(=O)NNC(=O)CCl)cc2C1 (stereo not given),0,0,0,0,0,0
c1ccc(SCc2nc(-c3ccccn3)no2)cc1,0,0,0,0,-,0
COCCCN=C1NN=C(c2cc(C)n(-c3ccccc3F)c2C)CS1,0,45,0,187,0,0
O=C(N/N=C/c1ccc(COc2ccc(Br)cc2)o1)c1ccco1,0,0,0,0,0,0
O=C(CSC1=Nc2ccccc2C2=NC(Cc3c[nH]c4ccccc34)C(=O)N12)NC1CCCCC1 (stereo not given),0,0,0,0,0,0
N/C(=N\OC(=O)COc1ccc2ccccc2c1)c1ccncc1,0,0,0,0,-,0
O=C1C(c2ccncc2)=C(O)c2ccccc21,0,0,3.49,159.8,0,0
Cn1nnc(-c2ccc(OCc3ccccc3F)cc2)n1,0,0,7.83,138.2,0,0
O=C(CSc1nnc(NC(=O)c2ccc3c(c2)OCO3)s1)NCc1ccco1,0,0,0,0,-,0
CCOC(=O)c1cccc(COC(=O)c2cccc(-c3nnc(-c4ccccc4)o3)c2)c1,0,0,0,0,0,130.8
O=C1[C@H](Cc2ccccc2)NCC=CC[C@H](c2ccco2)N1Cc1ccccc1,-,-,-,-,0,-
COc1ccc(NC(=O)c2ccc3nccnc3c2)cc1,0,0,0,0,-,131.1
N#C/C(=N\Nc1ccccc1[N+](=O)[O-])C(=N)N1CCCCC1,0,0,5.6,176,0,136
O=C(Cc1ccc([N+](=O)[O-])cc1)Nc1nnc(C2CC2)s1,0,0,0,0,0,0
Cc1ccsc1C(=O)C1CCCN(Cc2cc(F)ccc2-n2cccn2)C1 (stereo not given),0,0,0,0,0,0
O=C(COc1ncnc2cc(Cl)ccc12)c1ccccc1,-,-,-,-,0,-
Cc1nc(C)c(/C(O)=C/c2nc3ccccc3oc2=O)s1,0,0,4.8,0,-,0
COc1cc2cc(CCO)oc(=O)c2cc1OC,-,-,-,-,0,-
Cc1ccc(-n2[nH]c(C)c(CCC#N)c2=O)cc1,0,0,0,0,-,0
Cc1ccc(C(=O)n2c(N)nc3ccccc32)cc1,0,89,0,0,-,0
CCc1c(C(=O)Nc2ccc(OC)cc2)[nH]c(C)c1C(C)=O,0,0,0,0,0,0
COc1ccc(/C=C/C(=O)Nc2ccccc2C(F)(F)F)cc1,0,0,0,0,0,137.3
CCOc1ccc(NC(=O)/C=C/c2ccccc2)c([N+](=O)[O-])c1,0,0,0,0,-,131
Cc1cccc(C)c1NC(=S)/C(=C(\[O-])c1cccs1)[n+]1ccccc1,0,0,0,0,0,0
SMILES,STAT3 act,STAT1 blocker,NF-kB neuron act,APP 5'UTR act,Pf gametocyte,STAT1 activator
Cc1ccc(-n2c(C)cc(/C=C3\NC(=O)NC3=O)c2C)c(C)c1,0,0,0,0,0,0
COc1cc(C(=O)N/N=C/c2ccc(OC)c(CN3CCN(c4ccc(F)cc4)CC3)c2)ccc1O,0,0,0,0,0,0
O=c1oc2ccccc2cc1-c1nc2c(s1)CCCC2,0,0,0,187.8,-,0
O=C(/C=C/c1cccs1)c1ccc(N2CCOCC2)cc1,0,0,0,236,0,0
Cc1nc2nc(-c3cccs3)[nH]c2cc1Br,-,-,-,-,0,-
O=C(N[C@@H]1C[C@H]2CC[C@@H]1C2)c1ccco1,-,-,-,-,0,-
Cc1nnc(C)n1/N=C/c1ccc2c(c1)OCCO2,0,0,0,0,-,0
N#C/C(=C(/O)COC(=O)c1ccc(Cl)c(S(=O)(=O)N2CCOCC2)c1)c1nc2ccccc2[nH]1,0,0,0,0,0,0
Fc1ccc(N=C2NN=C(c3cc(F)ccc3F)CS2)cc1,0,0,0,0,0,0
Cc1cc(C(=O)COC(=O)c2n[nH]c3ccccc23)c(C)n1CC1CCCO1 (stereo not given),0,0,0,168,0,0
CC(NC(=O)Cn1cc([N+](=O)[O-])cn1)c1ccc(C(C)(C)C)cc1 (stereo not given),-,-,-,-,0,-
Cc1csc(NC(=O)c2cc3c(s2)CCCCC3)n1,0,68,0,0,0,0
O=C(NCC(=O)N1CC(O)CC1C(=O)N1CCCC1C(=O)OCc1ccccc1)OCc1ccccc1 (stereo not given),0,0,0,0,0,0
COc1ccc(-n2c(-c3ccc(Cl)cc3)c[n+]3c2CCc2ccccc2-3)cc1,0,0,0,0,0,0
CC(=O)NCCNC(=O)c1ccc(CSc2ccc(Cl)cc2)cc1,0,0,0,146.7,0,141.6
Cc1cc(Cl)ccc1OCCCC(=O)NO,0,0,3.87,0,-,0
CC(=O)c1cccc(Nc2nc(-c3cccnc3)cs2)c1,-,-,-,-,0,-
Cc1nc2c(-c3ccccc3)c[nH]n2c(=O)c1Cc1ccccc1,0,0,0,0,0,142
Clc1cccc(Cl)c1/C=C/c1nc2ccccc2[nH]1,0,0,7.15,163.9,-,142.6
CCc1ccccc1NC(=O)COc1ccc(C(=S)N2CCCC2)cc1,0,0,0,0,0,0
COc1ccc(C(=O)NNS(=O)(=O)c2ccccc2)cc1OC,-,-,-,-,0,-
CC(=O)c1ccc(Nc2ncnc3c2oc2ccccc23)cc1,0,0,0,0,-,161
COCCn1c(C)cc(/C=C2/NC(=O)N(c3cccc(Cl)c3)C2=O)c1C,0,0,0,0,0,138
C=C(c1ccccc1)c1ccccc1N,-,-,-,-,0,-
COc1ccc(NC(=O)/C=C/c2cccc(F)c2)cn1,0,0,3.79,135.3,0,147.3
SMILES,STAT3 act,STAT1 blocker,NF-kB neuron act,APP 5'UTR act,Pf gametocyte,STAT1 activator
O=C1/C(=C\c2c(NCCOCCO)nc3ccccn3c2=O)SC(=S)N1Cc1ccco1,-,-,-,-,0,-
CC1CN(C(C)C)C(C)CC1OC(=O)c1ccccc1 (stereo not given),-,-,-,-,0,-
c1ccc2c(-c3cn4ccccc4n3)c[nH]c2c1,0,0,3.4,149.3,-,150.0
CCCCCCCCNc1ncnc2ccccc12,0,0,0,0,-,0
CCCNC(=O)C1(CC2CC(c3ccccc3)=NO2)CCN(C(=O)C2CCCC2)CC1 (stereo not given),-,-,-,-,0,-
O=C(O)COn1c(-c2ccccc2)nc2ccc([N+](=O)[O-])cc21,0,0,0,0,0,143.0
O=C(Nc1ccc(C(F)(F)F)cc1)N1CCN(c2ccnc3cc(Cl)ccc23)CC1,-,-,-,-,0,-
Cc1ccc(C(=O)OCC(=O)c2cc(C)n(CC3CCCO3)c2C)cc1 (stereo not given),0,0,0,0,0,140
CCCCSc1ccc2nc(-c3ccc(C#N)cc3)cn2c1,0,0,0,0,-,131
CC(=O)Oc1ccc(Oc2ccc(-c3noc(C)n3)cc2)cc1,0,0,5.65,0,0,0
Cc1cc2c(cc1C)CSC(c1c(O)ccc3ccccc13)SC2,0,0,0,0,-,0
Cc1cc(Cl)ccc1OCC(=O)NC1CCCC1,0,0,0,0,0,0

# High-throughput results deposited in PubChem BioAssay by several laboratories.
